Measurements: ChEMBL document CHEMBL1121371, “Antihypertensive 5,6-diarylpyridazin-3-ones” (1980)

Tests used:
Rattus norvegicus [1] = assay: Antihypertensive activity in spontaneously hypertensive rats, measured as average blood pressure at 100 mg/kg, p.o. before predose; No significant lowering of blood pressure; format: functional, organism-based; set-up: dose 100 mg/kg
Rattus norvegicus [2] = assay: Antihypertensive activity in spontaneously hypertensive rats was measured as average blood pressure at 100 mg/kg, p.o. after 24 hours of postdose-1.; format: functional; conditions: route oral
In short: (§1)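 Spontaneously hypertensive rats aged 12 to 16 weeks, in groups of five with systolic pressure of 170 mmHg or more. Oral dosing as a solution or suspension in 0.25% methylcellulose, 5 mL/kg, with a vehicle control group. Tail-cuff systolic pressure was read predose and 4 and 24 h after each of two doses. Values were compared with predose by Student's t test.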

Rattus norvegicus [3] = assay: Antihypertensive activity in spontaneously hypertensive rats was measured as average blood pressure at 100 mg/kg, p.o. before predose; format: functional; conditions: route oral; in short: as §1
Rattus norvegicus [4] = assay: Antihypertensive activity in spontaneously hypertensive rats was measured as average blood pressure at 100 mg/kg, p.o. after 4 hours of postdose-2; format: functional; conditions: route oral; in short: as §1
Rattus norvegicus [5] = assay: Antihypertensive activity in spontaneously hypertensive rats was measured as average blood pressure at 100 mg/kg, p.o. after 4 hours of postdose-1.; format: functional; conditions: route oral; in short: as §1
Rattus norvegicus [6] = assay: Antihypertensive activity in spontaneously hypertensive rats was measured as average blood pressure at 100 mg/kg, po after 24 hours of postdose-2; format: functional; in short: as §1

SMILES	BP (Rattus norvegicus [1])	other results
Cc1ccc(-c2nnc(O)c(-c3ccccc3)c2-c2ccc(C)cc2)cc1	Not significant	–
COc1ccccc1-c1c(-c2ccccc2)c(-c2ccccc2)nn(CCO)c1=O	Not significant	–
CC(=O)c1c(-c2ccc(Cl)cc2)c(-c2ccc(Cl)cc2)nn(CC(N)=O)c1=O	Not significant	–
CC(=O)c1c(-c2ccc(Cl)cc2)c(-c2ccc(Cl)cc2)nn(CC2CO2)c1=O (configuration not stated)	Not significant	–
Oc1nnc(-c2ccccc2)c(-c2ccccc2)c1-c1cccc(Cl)c1	Not significant	–
O=C(c1ccccc1)c1c(-c2ccccc2)c(-c2ccccc2)nn(CCO)c1=O	Not significant	–
CC(=O)c1c(-c2ccc(Cl)cc2)c(-c2ccc(Cl)cc2)nn(CCI)c1=O	Not significant	–
O=c1c(-c2cccc(Cl)c2)c(-c2ccccc2)c(-c2ccccc2)nn1CCO	Not significant	–
CCC(=O)c1c(-c2ccc(Cl)cc2)c(-c2ccc(Cl)cc2)nn(CCO)c1=O	Not significant	–
N#Cc1c(-c2ccc(Cl)c(Cl)c2)c(-c2ccc(Cl)c(Cl)c2)nn(CCO)c1=O	Not significant	–
N#Cc1c(-c2ccccc2Cl)c(-c2ccccc2Cl)nn(CCO)c1=O	Not significant	–
Oc1nnc(-c2ccccc2)c(-c2ccccc2)c1-c1ccc(Cl)cc1	Not significant	–
CCCC(=O)c1c(-c2ccc(Cl)cc2)c(-c2ccc(Cl)cc2)nn(CCO)c1=O	Not significant	–
CC(C)NCCn1nc(-c2ccc(Cl)cc2)c(-c2ccc(Cl)cc2)c(C#N)c1=O.Cl	–	BP (Rattus norvegicus [2]): 206 mmHg; BP (Rattus norvegicus [3]): 220 mmHg; BP (Rattus norvegicus [4]): 209 mmHg; BP (Rattus norvegicus [5]): 218 mmHg; BP (Rattus norvegicus [6]): 173 mmHg
O=C(O)c1c(O)nnc(-c2ccc(Cl)cc2)c1-c1ccc(Cl)cc1	Not significant	–
N#Cc1c(-c2ccc(F)cc2)c(-c2ccc(F)cc2)nn(CCO)c1=O	Not significant	–
CC(=O)c1c(-c2ccc(Cl)cc2)c(-c2ccc(Cl)cc2)nn(CCN2C(=O)c3ccccc3C2=O)c1=O	Not significant	–
CC(C)C(=O)c1c(-c2ccc(Cl)cc2)c(-c2ccc(Cl)cc2)nn(CCO)c1=O	Not significant	–
CCn1nc(-c2ccc(Cl)cc2)c(-c2ccc(Cl)cc2)c(C(C)=O)c1=O	Not significant	–
CCOC(=O)CCCn1nc(-c2ccc(Cl)cc2)c(-c2ccc(Cl)cc2)c(C#N)c1=O	Not significant	–
CCCC(=O)c1c(-c2ccc(Cl)cc2)c(-c2ccc(Cl)cc2)nn(C(C)CO)c1=O (configuration not stated)	Not significant	–

SMILES	BP (Rattus norvegicus [1])	other results
O=c1c(-c2ccccc2)c(-c2ccc(Cl)cc2)c(-c2ccc(Cl)cc2)nn1CCO	Not significant	–
CC(=O)c1c(-c2ccc(Cl)cc2)c(-c2ccc(Cl)cc2)nn(CCCN(C)C)c1=O	Not significant	–
CCOC(=O)Cn1nc(-c2ccc(OC)cc2)c(-c2ccc(OC)cc2)c(C(C)=O)c1=O	Not significant	–
CC(=O)Nc1ccc(-c2c(-c3ccc(Cl)cc3)c(-c3ccc(Cl)cc3)nn(CCO)c2=O)cc1	Not significant	–
O=C(O)CCCn1nc(-c2ccccc2)c(-c2ccccc2)c(-c2ccccc2)c1=O	Not significant	–
CC(=O)c1c(-c2ccccc2)c(-c2ccccc2)nn(C)c1=O	Not significant	–
O=c1c(-c2ccc3ccccc3c2)c(-c2ccccc2)c(-c2ccccc2)nn1CCO	Not significant	–
CCOC(=O)N1CCN(CCn2nc(-c3ccc(Cl)cc3)c(-c3ccc(Cl)cc3)c(C(C)=O)c2=O)CC1	–	BP (Rattus norvegicus [2]): 182 mmHg; BP (Rattus norvegicus [3]): 200 mmHg; BP (Rattus norvegicus [4]): 151 mmHg; BP (Rattus norvegicus [5]): 186 mmHg; BP (Rattus norvegicus [6]): 183 mmHg
COc1ccc(OC)c(-c2c(-c3ccccc3)c(-c3ccccc3)nn(CCO)c2=O)c1	Not significant	–
COc1cc(-c2c(O)nnc(-c3ccc(Cl)cc3)c2-c2ccc(Cl)cc2)cc(OC)c1OC	Not significant	–
CC(=O)c1c(-c2ccc(O)cc2)c(-c2ccc(O)cc2)nn(CC[n+]2ccccc2)c1=O	Not significant	–
COc1ccccc1-c1c(O)nnc(-c2ccccc2)c1-c1ccccc1	Not significant	–
COc1cccc(-c2c(-c3ccccc3)c(-c3ccccc3)nn(CCO)c2=O)c1	Not significant	–
CC(=O)c1c(-c2ccc(Cl)cc2)c(-c2ccc(Cl)cc2)nn(CCCCCO)c1=O	Not significant	–
CC(=O)Cn1nc(-c2ccc(Cl)cc2)c(-c2ccc(Cl)cc2)c(C#N)c1=O	Not significant	–
CC(=O)c1c(-c2ccc(Cl)cc2)c(-c2ccc(Cl)cc2)nn(CC(O)CNC(C)C)c1=O (configuration not stated)	Not significant	–
O=c1c(-c2ccc(Br)cc2)c(-c2ccccc2)c(-c2ccccc2)nn1CCO	Not significant	–
COC(=O)Cn1nc(-c2ccc(Cl)cc2)c(-c2ccc(Cl)cc2)c(C(C)=O)c1=O	Not significant	–
CC(=O)c1c(-c2ccc(OCc3ccccc3)cc2)c(-c2ccc(OCc3ccccc3)cc2)nn(CCO)c1=O	Not significant	–
CCOC(=O)c1c(-c2ccc(Cl)cc2)c(-c2ccc(Cl)cc2)nn(CCO)c1=O	Not significant	–
N#Cc1c(-c2ccc(Cl)cc2)c(-c2ccc(Cl)cc2)nn(CCCl)c1=O	Not significant	–

SMILES	BP (Rattus norvegicus [1])	other results
CC(=O)c1c(O)nnc(-c2ccc(Cl)cc2)c1-c1ccc(Cl)cc1	Not significant	–
Oc1nnc(-c2ccccc2)c(-c2ccccc2)c1-c1ccccc1	Not significant	–
CCOC(=O)CCCn1nc(-c2ccccc2)c(-c2ccccc2)c(C(C)=O)c1=O	Not significant	–
CC(=O)c1c(O)nnc(-c2ccc(F)cc2)c1-c1ccc(F)cc1	Not significant	–
CCOC(=O)CCCn1nc(-c2ccc(Cl)cc2)c(-c2ccc(Cl)cc2)c(C(C)=O)c1=O	–	BP (Rattus norvegicus [2]): 174 mmHg; BP (Rattus norvegicus [3]): 196 mmHg; BP (Rattus norvegicus [4]): 188 mmHg; BP (Rattus norvegicus [5]): 192 mmHg; BP (Rattus norvegicus [6]): 181 mmHg
O=c1cc(-c2ccc(Cl)cc2)c(-c2ccc(Cl)cc2)nn1CCO	Not significant	–
COc1ccc(-c2c(-c3ccccc3)c(-c3ccccc3)nn(CCO)c2=O)cc1OC	Not significant	–
Cn1nc(-c2ccccc2)c(-c2ccccc2)c(C#N)c1=O	Not significant	–
COc1ccc(-c2nn(CCO)c(=O)c(C(C)=O)c2-c2ccc(OC)cc2)cc1	Not significant	–
N#Cc1c(O)nnc(-c2ccc(Br)cc2)c1-c1ccc(Br)cc1	Not significant	–
N#Cc1c(O)nnc(-c2ccccc2Cl)c1-c1ccccc1Cl	Not significant	–
C/C(=N\N)c1c(O)nnc(-c2ccccc2)c1-c1ccccc1	Not significant	–
Cc1ccc(-c2c(O)nnc(-c3ccccc3)c2-c2ccccc2)cc1	Not significant	–
COc1ccc(-c2nn(CCO)c(=O)c(C#N)c2-c2ccc(OC)cc2)cc1	Not significant	–
COc1ccc(OC)c(-c2c(O)nnc(-c3ccccc3)c2-c2ccccc2)c1	Not significant	–
CCOC(=O)NCCn1nc(-c2ccc(Cl)cc2)c(-c2ccc(Cl)cc2)c(C(C)=O)c1=O	Not significant	–
CC(=O)c1c(-c2ccc(Cl)cc2)c(-c2ccc(Cl)cc2)nn(CCN(C)C)c1=O.Cl	–	BP (Rattus norvegicus [2]): 170 mmHg; BP (Rattus norvegicus [3]): 205 mmHg; BP (Rattus norvegicus [4]): 160 mmHg; BP (Rattus norvegicus [5]): 200 mmHg; BP (Rattus norvegicus [6]): 184 mmHg
CC(=O)c1c(-c2ccc(Cl)cc2)c(-c2ccc(Cl)cc2)nn(CCCl)c1=O	Not significant	–
C=Cn1nc(-c2ccc(Cl)cc2)c(-c2ccc(Cl)cc2)c(C(C)=O)c1=O	Not significant	–
CCCC(=O)c1c(O)nnc(-c2ccc(Cl)cc2)c1-c1ccc(Cl)cc1	Not significant	–
CC(=O)c1c(-c2ccc(O)cc2)c(-c2ccc(O)cc2)nn(CCO)c1=O	Not significant	–

SMILES	BP (Rattus norvegicus [1])	other results
Oc1nnc(-c2ccccc2)c(-c2ccccc2)c1-c1ccc(Br)cc1	Not significant	–
CC(=O)c1c(-c2ccc(Cl)cc2)c(-c2ccc(Cl)cc2)nn(CC(=O)O)c1=O	Not significant	–
CC(=O)c1c(-c2ccc(Cl)cc2)c(-c2ccc(Cl)cc2)nn(CC(O)CCl)c1=O (configuration not stated)	Not significant	–
Cc1ccc(-c2nnc(O)c(C#N)c2-c2ccc(C)cc2)cc1	Not significant	–
CC(O)c1c(-c2ccccc2)c(-c2ccccc2)nn(CCO)c1=O (configuration not stated)	Not significant	–
COC(=O)Cn1nc(-c2ccc(Cl)cc2)c(-c2ccc(Cl)cc2)c(C#N)c1=O	Not significant	–
CC(=O)c1c(O)nnc(-c2ccccc2)c1-c1ccccc1	Not significant	–
Cc1ccc(-c2nn(CCO)c(=O)c(-c3ccccc3)c2-c2ccc(C)cc2)cc1	Not significant	–
O=S(=O)(c1ccccc1)c1c(O)nnc(-c2ccccc2)c1-c1ccccc1	Not significant	–
CC(=O)c1c(-c2ccc(Cl)cc2)c(-c2ccc(Cl)cc2)nn(CC[N+](C)(C)C)c1=O	Not significant	–
CC(=O)c1c(-c2ccccc2)c(-c2ccccc2)nn(CCCC(=O)O)c1=O	Not significant	–
COc1ccc(-c2c(-c3ccccc3)c(-c3ccccc3)nn(CCO)c2=O)cc1	Not significant	–
O=C(O)c1c(-c2ccc(Cl)cc2)c(-c2ccc(Cl)cc2)nn(CCO)c1=O	Not significant	–
CC(=O)c1c(-c2ccc(Cl)cc2)c(-c2ccc(Cl)cc2)nn(CC(C)O)c1=O (configuration not stated)	Not significant	–
COc1ccc(-c2c(O)nnc(-c3ccccc3)c2-c2ccccc2)cc1	Not significant	–
CC(=O)c1c(-c2ccc(Cl)cc2)c(-c2ccc(Cl)cc2)nn(CCCCCCN2C(=O)c3ccccc3C2=O)c1=O	Not significant	–
COc1ccc(-c2nnc(O)c(C(C)=O)c2-c2ccc(OC)cc2)cc1	Not significant	–
N#Cc1c(O)nnc(-c2ccc(Cl)c(Cl)c2)c1-c1ccc(Cl)c(Cl)c1	Not significant	–
